One may read the MIC90 as an inhibitory concentration at the 90% level, which refers to growth in some studies and to a panel of isolates in others. Higher therefore signals weaker potency.

Molecules are shown by their SMILES. In brackets after ≈: the same amount, converted by molar mass. Some results are limits rather than exact numbers.

In the assay the test system is Mycobacterium tuberculosis. Nature of the assay: Antimycobacterial activity against multidrug-resistant Mycobacterium tuberculosis 6133 by alamar blue assay. The assay is classed as functional. In a few lines:
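Microplate Alamar Blue Assay; MIC is the lowest concentration giving ≥90% reduction in fluorescence relative to the mean of replicate bacterium-only controls. MDR strain 6133 is resistant to isoniazid and rifampicin.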
In the case of `NCC1CN(c2nc3c(cc2F)c(=O)c(C(=O)O)cn3[C@@H]2C[C@@H]2F)C/C1=N\OCc1ccc(F)cc1` (stereo partly specified), the MIC90 is 0.043 µg/mL (≈ 0.0857 µM).
For `NNC(=O)c1ccncc1` [ISONIAZID] the value was 4 µg/mL (≈ 29.2 µM); for `Cc1ccc(CO/N=C2\CN(c3nc4c(cc3F)c(=O)c(C(=O)O)cn4[C@@H]3C[C@@H]3F)CC2CN)cc1` (stereo partly specified), 0.03 µg/mL (≈ 0.0603 µM).
For `CO[C@H]1/C=C/O[C@@]2(C)Oc3c(C)c(O)c4c(O)c(c(/C=N/N5CCN(C)CC5)c(O)c4c3C2=O)NC(=O)/C(C)=C\C=C\[C@H](C)[C@H](O)[C@@H](C)[C@@H](O)[C@@H](C)[C@H](OC(C)=O)[C@@H]1C` [RIFAMPIN] the value was over 40 µg/mL; for `NCC1CN(c2nc3c(cc2F)c(=O)c(C(=O)O)cn3[C@@H]2C[C@@H]2F)C/C1=N\OCc1ccccc1` (stereo partly specified), 0.125 µg/mL (≈ 0.259 µM); for `NCC1CN(c2nc3c(cc2F)c(=O)c(C(=O)O)cn3[C@@H]2C[C@@H]2F)C/C1=N\OCc1ccc2c(c1)OCO2` (stereo partly specified), 0.054 µg/mL (≈ 0.102 µM).

Source of the values: ChEMBL document CHEMBL3632558, “Synthesis, antimycobacterial and antibacterial activity of l-[(1R,2S)-2-fluorocyclopropyl]naphthyridone derivatives containing an oxime-functionalized pyrrolidine moiety” (2015).
